Measured values: ChEMBL document CHEMBL3860059, “Design, Synthesis, and Biological Evaluation of First-in-Class Dual Acting Histone Deacetylases (HDACs) and Phosphodiesterase 5 (PDE5) Inhibitors for the Treatment of Alzheimer's Disease” (J Med Chem, 2016)

Columns and labels:
[1] = biological target: T1, Protein deacetylase HDAC6 (Homo sapiens, UniProt Q9UBN7); assay: Inhibition of full length recombinant human N-terminal GST tagged HDAC6 expressed in baculovirus infected Sf9 cells using fluorogenic HDAC substrate after 30 mins by fluorescence analysis
T1 sequence (Q9UBN7 whole entry): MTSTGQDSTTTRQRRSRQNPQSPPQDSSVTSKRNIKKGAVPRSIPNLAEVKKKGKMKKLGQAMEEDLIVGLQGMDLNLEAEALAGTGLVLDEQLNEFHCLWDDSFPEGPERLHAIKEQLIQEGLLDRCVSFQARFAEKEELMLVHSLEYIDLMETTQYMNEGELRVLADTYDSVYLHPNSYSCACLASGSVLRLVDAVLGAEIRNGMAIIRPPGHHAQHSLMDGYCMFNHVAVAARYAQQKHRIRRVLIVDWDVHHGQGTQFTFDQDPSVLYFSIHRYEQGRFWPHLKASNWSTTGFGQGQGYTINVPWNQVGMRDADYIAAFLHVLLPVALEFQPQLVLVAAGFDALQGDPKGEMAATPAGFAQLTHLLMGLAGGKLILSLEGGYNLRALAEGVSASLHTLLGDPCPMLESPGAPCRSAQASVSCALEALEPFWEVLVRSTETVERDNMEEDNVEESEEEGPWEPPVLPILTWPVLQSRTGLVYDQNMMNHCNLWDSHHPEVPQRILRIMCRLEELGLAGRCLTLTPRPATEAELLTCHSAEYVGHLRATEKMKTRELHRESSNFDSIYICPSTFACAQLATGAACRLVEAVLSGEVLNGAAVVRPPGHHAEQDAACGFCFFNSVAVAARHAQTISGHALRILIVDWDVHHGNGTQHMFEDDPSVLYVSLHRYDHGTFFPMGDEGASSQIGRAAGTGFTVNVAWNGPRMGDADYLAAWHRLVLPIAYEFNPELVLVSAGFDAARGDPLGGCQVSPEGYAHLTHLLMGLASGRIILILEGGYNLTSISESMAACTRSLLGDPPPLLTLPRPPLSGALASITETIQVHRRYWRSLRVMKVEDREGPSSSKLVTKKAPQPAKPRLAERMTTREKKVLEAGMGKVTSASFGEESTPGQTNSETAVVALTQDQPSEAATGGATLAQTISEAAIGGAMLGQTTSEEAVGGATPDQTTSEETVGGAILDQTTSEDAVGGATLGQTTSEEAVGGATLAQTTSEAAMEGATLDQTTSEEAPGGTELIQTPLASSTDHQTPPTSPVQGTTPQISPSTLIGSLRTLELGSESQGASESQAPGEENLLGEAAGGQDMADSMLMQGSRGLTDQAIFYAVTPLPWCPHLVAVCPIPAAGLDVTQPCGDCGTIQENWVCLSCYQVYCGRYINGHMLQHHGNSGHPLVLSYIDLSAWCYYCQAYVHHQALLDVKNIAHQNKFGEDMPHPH
In short: (§1)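 Full-length human recombinant HDAC1 (0.4 μg/mL final), HDAC2 (1.5 μg/mL), HDAC3/NCOR2 (0.1 μg/mL) or HDAC6 (3.6 μg/mL) with 10 μM fluorogenic acetyl-lysine substrate and 0.1 mg/mL BSA, 1% DMSO, 30 min at 37 °C; lysine developer 20 min at room temperature; fluorescence ex 355/em 460 nm. Vehicle = positive control, no enzyme = negative; IC50 from curve fit.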

[2] = biological target: Histone deacetylase 2 (Homo sapiens, UniProt Q92769); assay: Inhibition of full length recombinant human C-terminal His-tagged HDAC2 expressed in baculovirus infected Sf9 cells using fluorogenic HDAC substrate after 30 mins by fluorescence analysis; in short: as §1
[3] = biological target: cGMP-specific 3',5'-cyclic phosphodiesterase (Homo sapiens, UniProt O76074); assay: Inhibition of full length recombinant human N-terminal GST-tagged PDE5A1 expressed in baculovirus infected Sf9 cells using cGMP as substrate after 30 mins by HTRF assay
[4] = biological target: Histone deacetylase 1 (Homo sapiens, UniProt Q13547); assay: Inhibition of full length recombinant human C-terminal His/Flag-tagged HDAC1 expressed in baculovirus infected Sf9 cells using fluorogenic HDAC substrate after 30 mins by fluorescence analysis; in short: as §1
[5] = Passive membrane permeability of the compound at 50 uM after 18 hrs by PAMPA; format: ADME; conditions: read-out: Peff
In short: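 PAMPA: 50 μM donor solution in PBS/EtOH 70:30 over PVDF membrane precoated with PBL/dodecane (20 mg/mL); PBS/EtOH acceptor; 18 h at 20 °C without shaking; duplicates; donor and acceptor concentrations by UV absorbance corrected against vehicle.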

[6] = Cytotoxicity against human THLE2 cells assessed as reduction in cell viability after 72 hrs by ATP Vialight assay; format: toxicity, cell-based, THLE-2; conditions: read-out: LC50
In short: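 Immortalized human liver THLE-2 cells in BEGM with 0.7 μg/mL phosphoethanolamine, 0.5 ng/mL EGF, antibiotics and 10% FBS, seeded at 10,000 cells/well and left 24 h at 37 °C. Compounds were added at final 0–100 μM in 1% DMSO for 72 h. Cellular ATP was read by luminescence after 45 min lysis.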

[7] = Selectivity ratio of pLC50 for mouse primary glial cells to pLC50 for human THLE2 cells; format: ADME, cell-based; conditions: mouse primary glial cells versus THLE2 cells
[8] = Selectivity ratio of pIC50 for full length recombinant human N-terminal GST tagged HDAC6 expressed in baculovirus infected Sf9 cells to pIC50 for full length recombinant human C-terminal His/Flag-tagged HDAC1 expressed in baculovirus infected Sf9 cells
[9] = biological target: Histone deacetylase 3/Nuclear receptor corepressor 2 (HDAC3/NCoR2) (Homo sapiens, UniProt O15379); assay: Inhibition of full length recombinant human C-terminal His-tagged HDAC3/N-terminal GST-tagged NCOR2 (395 to 489 residues) expressed in baculovirus infected Sf9 cells using fluorogenic HDAC substrate after 30 mins by fluorescence analysis
Sequence of Histone deacetylase 3/Nuclear receptor corepressor 2 (HDAC3/NCoR2) (O15379 whole entry, the tested form may be a part): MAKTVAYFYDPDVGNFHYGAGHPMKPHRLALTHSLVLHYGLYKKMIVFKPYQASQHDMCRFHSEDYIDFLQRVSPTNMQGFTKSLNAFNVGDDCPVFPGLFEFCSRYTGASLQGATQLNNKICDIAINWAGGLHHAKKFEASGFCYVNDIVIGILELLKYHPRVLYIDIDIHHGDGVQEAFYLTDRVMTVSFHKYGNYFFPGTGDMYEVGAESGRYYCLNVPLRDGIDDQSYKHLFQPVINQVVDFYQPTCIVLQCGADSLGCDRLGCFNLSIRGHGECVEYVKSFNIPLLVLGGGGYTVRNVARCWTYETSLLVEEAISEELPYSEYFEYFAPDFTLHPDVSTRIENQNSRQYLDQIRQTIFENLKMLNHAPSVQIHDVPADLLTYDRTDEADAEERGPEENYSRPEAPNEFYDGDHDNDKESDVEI
Sequence of Histone deacetylase 3/Nuclear receptor corepressor 2 (HDAC3/NCoR2) (Q9Y618 whole entry, further chain, the tested form may be a part): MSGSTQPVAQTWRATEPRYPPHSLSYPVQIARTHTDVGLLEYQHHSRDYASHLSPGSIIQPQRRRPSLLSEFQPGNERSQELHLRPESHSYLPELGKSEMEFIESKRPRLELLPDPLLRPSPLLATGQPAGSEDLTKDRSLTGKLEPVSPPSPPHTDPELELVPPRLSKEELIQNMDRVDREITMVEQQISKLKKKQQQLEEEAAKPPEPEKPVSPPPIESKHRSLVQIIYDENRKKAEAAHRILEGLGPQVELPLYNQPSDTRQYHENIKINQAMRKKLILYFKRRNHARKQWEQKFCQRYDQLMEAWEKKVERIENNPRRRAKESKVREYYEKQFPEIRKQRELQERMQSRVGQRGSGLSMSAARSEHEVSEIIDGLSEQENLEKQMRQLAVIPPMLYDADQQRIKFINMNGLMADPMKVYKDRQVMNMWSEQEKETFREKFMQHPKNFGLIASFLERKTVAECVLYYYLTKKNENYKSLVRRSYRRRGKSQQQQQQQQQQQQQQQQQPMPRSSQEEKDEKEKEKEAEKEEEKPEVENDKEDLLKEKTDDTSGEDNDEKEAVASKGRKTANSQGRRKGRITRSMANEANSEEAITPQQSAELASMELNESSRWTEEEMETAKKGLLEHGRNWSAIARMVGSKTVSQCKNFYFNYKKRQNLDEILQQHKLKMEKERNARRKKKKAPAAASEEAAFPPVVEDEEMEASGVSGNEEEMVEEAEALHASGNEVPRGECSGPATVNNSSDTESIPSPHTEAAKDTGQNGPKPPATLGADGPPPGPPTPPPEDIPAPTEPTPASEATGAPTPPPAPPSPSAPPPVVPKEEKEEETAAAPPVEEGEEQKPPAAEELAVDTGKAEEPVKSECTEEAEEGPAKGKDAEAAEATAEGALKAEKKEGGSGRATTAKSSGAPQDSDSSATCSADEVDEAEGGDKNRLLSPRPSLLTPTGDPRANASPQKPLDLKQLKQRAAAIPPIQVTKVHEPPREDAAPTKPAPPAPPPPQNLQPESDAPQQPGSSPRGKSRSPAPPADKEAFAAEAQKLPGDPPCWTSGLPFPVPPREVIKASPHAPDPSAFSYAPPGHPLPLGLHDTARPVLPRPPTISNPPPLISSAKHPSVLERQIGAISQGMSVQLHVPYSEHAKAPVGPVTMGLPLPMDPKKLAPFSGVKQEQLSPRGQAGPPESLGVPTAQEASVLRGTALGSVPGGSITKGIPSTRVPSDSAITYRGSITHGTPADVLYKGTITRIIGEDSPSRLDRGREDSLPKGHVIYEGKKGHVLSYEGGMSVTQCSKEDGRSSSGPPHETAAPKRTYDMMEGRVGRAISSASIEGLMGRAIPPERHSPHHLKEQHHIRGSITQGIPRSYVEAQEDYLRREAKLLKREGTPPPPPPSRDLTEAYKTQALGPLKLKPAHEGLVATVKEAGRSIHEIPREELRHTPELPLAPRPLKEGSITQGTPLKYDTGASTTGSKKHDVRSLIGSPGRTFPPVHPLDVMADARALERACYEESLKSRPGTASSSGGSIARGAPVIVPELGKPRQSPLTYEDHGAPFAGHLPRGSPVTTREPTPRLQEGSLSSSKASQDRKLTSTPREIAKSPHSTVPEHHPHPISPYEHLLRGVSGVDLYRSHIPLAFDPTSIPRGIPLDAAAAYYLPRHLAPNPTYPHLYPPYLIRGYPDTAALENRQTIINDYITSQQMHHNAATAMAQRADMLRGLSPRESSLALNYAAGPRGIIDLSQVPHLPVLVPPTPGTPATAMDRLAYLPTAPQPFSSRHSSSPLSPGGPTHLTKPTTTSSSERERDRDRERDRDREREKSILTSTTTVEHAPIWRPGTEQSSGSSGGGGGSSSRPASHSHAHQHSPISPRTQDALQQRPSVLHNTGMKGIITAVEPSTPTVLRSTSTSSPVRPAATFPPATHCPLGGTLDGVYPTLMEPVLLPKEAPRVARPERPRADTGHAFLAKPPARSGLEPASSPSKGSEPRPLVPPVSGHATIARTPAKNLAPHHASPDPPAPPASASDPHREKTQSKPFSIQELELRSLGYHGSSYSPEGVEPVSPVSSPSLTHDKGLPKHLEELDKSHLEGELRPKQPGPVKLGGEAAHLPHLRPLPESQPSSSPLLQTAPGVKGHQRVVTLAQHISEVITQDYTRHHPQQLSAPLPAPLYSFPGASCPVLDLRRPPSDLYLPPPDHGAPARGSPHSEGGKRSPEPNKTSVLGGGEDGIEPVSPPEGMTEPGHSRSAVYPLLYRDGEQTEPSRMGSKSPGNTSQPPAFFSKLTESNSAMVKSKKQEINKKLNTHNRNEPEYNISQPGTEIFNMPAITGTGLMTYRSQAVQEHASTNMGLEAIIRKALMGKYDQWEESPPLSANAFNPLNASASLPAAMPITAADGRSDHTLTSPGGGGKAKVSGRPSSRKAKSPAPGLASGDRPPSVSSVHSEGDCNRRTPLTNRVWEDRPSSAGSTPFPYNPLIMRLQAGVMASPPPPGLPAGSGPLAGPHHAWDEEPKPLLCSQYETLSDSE

Sequence of Histone deacetylase 1 (Q13547 whole entry): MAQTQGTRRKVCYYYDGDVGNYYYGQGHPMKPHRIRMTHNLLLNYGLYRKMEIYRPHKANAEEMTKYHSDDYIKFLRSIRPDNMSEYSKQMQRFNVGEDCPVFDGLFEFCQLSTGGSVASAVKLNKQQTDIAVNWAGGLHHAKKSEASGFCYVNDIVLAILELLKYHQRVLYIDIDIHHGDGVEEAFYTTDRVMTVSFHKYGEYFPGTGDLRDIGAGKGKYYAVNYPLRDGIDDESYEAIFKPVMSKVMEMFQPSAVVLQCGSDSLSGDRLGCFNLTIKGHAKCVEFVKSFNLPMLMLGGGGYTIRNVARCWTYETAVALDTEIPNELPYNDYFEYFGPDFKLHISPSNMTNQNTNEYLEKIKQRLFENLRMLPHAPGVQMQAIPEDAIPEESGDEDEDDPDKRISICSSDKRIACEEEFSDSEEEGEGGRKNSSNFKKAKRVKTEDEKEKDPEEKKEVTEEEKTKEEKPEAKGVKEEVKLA
Sequence of Histone deacetylase 2 (Q92769 whole entry): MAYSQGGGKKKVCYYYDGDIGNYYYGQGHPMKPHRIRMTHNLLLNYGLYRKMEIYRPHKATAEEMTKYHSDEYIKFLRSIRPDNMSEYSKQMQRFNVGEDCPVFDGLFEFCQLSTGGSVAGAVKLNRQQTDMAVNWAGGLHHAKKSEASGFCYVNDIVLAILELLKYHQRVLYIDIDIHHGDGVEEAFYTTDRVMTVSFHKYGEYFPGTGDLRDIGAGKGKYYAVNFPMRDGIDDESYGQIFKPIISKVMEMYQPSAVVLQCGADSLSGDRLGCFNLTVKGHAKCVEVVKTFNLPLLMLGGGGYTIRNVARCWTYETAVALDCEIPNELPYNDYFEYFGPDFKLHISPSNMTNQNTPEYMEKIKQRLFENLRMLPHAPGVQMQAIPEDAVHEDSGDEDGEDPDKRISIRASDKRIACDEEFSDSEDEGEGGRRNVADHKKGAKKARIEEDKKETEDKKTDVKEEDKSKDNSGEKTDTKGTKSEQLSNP

| SMILES | IC50 [1] [µM] | IC50 [2] [µM] | IC50 [3] [µM] | IC50 [4] [µM] | Papp at 18 h, 50 µM [5] [×10⁻⁶ cm/s] | CC50 at 72 h [6] [µM] | selectivity ratio [7] | Ratio pIC50 [8] | IC50 [9] [µM] |
| --- | --- | --- | --- | --- | --- | --- | --- | --- | --- |
| CCCc1nn(C)c2c(=O)[nH]c(-c3cc(N4CCC5(CCC(C(=O)NO)C5)CC4)ccc3OCC)nc12 (stereo not given) | 4.34 | > 20 | 0.012 | 12.9 | – | – | – | – | – |
| CCCc1nn(C)c2c(=O)[nH]c(-c3cc(NCCC(=O)NO)ccc3OCC)nc12 | 10.4 | > 20 | 0.044 | 7.08 | – | – | – | – | – |
| CCCc1nn(C)c2c(=O)[nH]c(-c3cc(C4CCC(CC(=O)NO)CC4)ccc3OCC)nc12 (stereo not given) | 5.13 | > 20 | 0.07 | 6.91 | – | – | – | – | – |
| CCCc1nn(C)c2c(=O)[nH]c(-c3cc(S(=O)(=O)N4CCN(C)CC4)ccc3OCC)nc12 | – | – | – | – | 2.75 | > 100 | – | – | – |
| CCCc1nn(C)c2c(=O)[nH]c(-c3cc(N4CCC(CCC(=O)NO)CC4)ccc3OCC)nc12 | 1.06 | 2.03 | 0.024 | 0.603 | – | – | – | – | – |
| CCCc1nn(C)c2c(=O)[nH]c(-c3cc(OC4CCC(C(=O)NO)CC4)ccc3OCC)nc12 (stereo not given) | 2.33 | 9.83 | 0.011 | 2.44 | – | – | – | – | – |
| CCCc1nn(C)c2c(=O)[nH]c(-c3cc(NC4CCN(c5ccc(C(=O)NO)cc5)CC4)ccc3OCC)nc12 | 1.6 | 17.5 | 0.02 | 7.81 | – | – | – | – | – |
| CCCc1nn(C)c2c(=O)[nH]c(-c3cc(C4CC4C(=O)NO)ccc3OCC)nc12 (stereo not given) | 5.37 | > 20 | 0.02 | 8.75 | – | – | – | – | – |
| CCCc1nn(C)c2c(=O)[nH]c(-c3cc(CC4CCN(CCC(=O)NO)CC4)ccc3OCC)nc12 | > 20 | > 20 | 0.057 | > 20 | – | – | – | – | – |
| CCCc1nn(C)c2c(=O)[nH]c(-c3cc(CN4CCN(c5ncc(C(=O)NO)cn5)CC4)ccc3OCC)nc12 | 0.379 | 0.089 | 0.007 | 0.014 | 0.89 | – | < 0.4 | > 1 | – |
| CCCc1nn(C)c2c(=O)[nH]c(-c3cc(N(C)C4CCN(c5ncc(C(=O)NO)cn5)CC4)ccc3OCC)nc12 | 0.584 | 0.166 | 0.01 | 0.025 | – | – | – | > 1 | 0.043 |
| CCCc1nn(C)c2c(=O)[nH]c(-c3cc(NCC4CCN(c5ncc(C(=O)NO)cn5)CC4)ccc3OCC)nc12 | 0.709 | 0.712 | 0.017 | 0.118 | – | – | – | > 0.6 | – |
| CCCc1nn(C)c2c(=O)[nH]c(-c3cc(C(=O)NO)ccc3OCC)nc12 | > 20 | > 20 | 0.005 | 6.42 | – | – | – | – | – |
| CCCc1nn(C)c2c(=O)[nH]c(-c3cc(S(=O)(=O)N4CCN(CCC(=O)NO)CC4)ccc3OCC)nc12 | 2.36 | > 20 | 0.003 | 10.5 | – | – | – | – | – |
| CCCc1nn(C)c2c(=O)[nH]c(-c3cc(N4CCC5(CCN(c6ncc(C(=O)NO)cn6)CC5)C4)ccc3OCC)nc12 | 1.9 | 1.85 | 0.074 | 0.443 | – | – | – | > 0.6 | – |
